{"data": "Measured values gathered from unrelated publications", "target": "Cytochrome P450 1A2 (CYP1A2, Homo sapiens, UniProt P05177)", "note": "Compare with care: the assays were run in different laboratories."}
{"Structure (SMILES)": "COc1ccc(Oc2ccc(CN(Cc3ccccc3)Cc3cnc4nc(N)nc(N)c4n3)cc2)cc1", "assay": "enzyme activity, inhibitor, luciferase", "setting": "10 µM", "quantity": "inhibition", "result": "-21.8%"}
{"Structure (SMILES)": "CCc1cc(/C(C)=N/OCc2ccc(C3CCCCC3)c(C(F)(F)F)c2)ccc1CN1CC(C(=O)O)C1", "assay": "enzyme activity, inhibitor", "test system": "human, liver microsomes", "setting": "200 µM, 20 min", "quantity": "inhibition", "result": "-193%"}
{"Structure (SMILES)": "COc1ccc(CNC(=O)c2ccc(CNCc3cnc4nc(N)nc(N)c4n3)cc2)cc1OC", "assay": "enzyme activity, inhibitor, luciferase", "setting": "10 µM", "quantity": "inhibition", "result": "-18.2%"}
{"Structure (SMILES)": "CC1(CO)C(O[C@@H]2O[C@H](C(=O)O)[C@@H](O)[C@H](O)[C@H]2O)CC[C@@]2(C)C1CC[C@]1(C)C2CC=C2[C@H]3CC(C)(C)[C@H](O)[C@@H](O)[C@]3(CO)[C@H](O)C[C@]21C (stereo partly drawn)", "assay": "enzyme activity, inhibitor, mass spectrometry", "test system": "human, liver microsomes", "quantity": "IC50", "result": "> 90 µg/mL"}
{"Structure (SMILES)": "C=C[C@H]1C[N@@]2CC[C@H]1C[C@@H]2[C@@H](O)c1ccnc2ccc(OC)cc12", "assay": "enzyme activity, inhibitor", "test system": "human, liver microsomes", "setting": "10 µM", "quantity": "inhibition", "result": "-5%"}
{"Structure (SMILES)": "N=C(N)NCc1ccc(NC(=O)C23CCC(C(=O)Nc4ccc(C5=CCN(C(=N)N)CC5)cc4)(CC2)CC3)cc1", "assay": "enzyme activity, inhibitor", "test system": "liver microsomes", "setting": "10 µM", "quantity": "inhibition", "result": "0%"}
{"Structure (SMILES)": "Cc1ccc(C(=O)N2CCOC[C@H]2Cc2cccc(-n3nccn3)c2)c(-n2nccn2)c1", "assay": "enzyme activity, inhibitor", "test system": "human, liver microsomes", "setting": "100 µM", "quantity": "inhibition", "result": "23%"}
{"Structure (SMILES)": "CON=C(N)c1ccc(-c2ccc(-c3ccc(C(N)=NOC)cc3)o2)cc1", "assay": "enzyme activity, substrate", "quantity": "Km", "result": "0.4 µM"}
{"Structure (SMILES)": "O=C(Nc1c2c(cc3c1CCC3)CCC2)NS(=O)(=O)/C=C/c1nccs1", "assay": "enzyme activity, inhibitor", "test system": "human, liver microsomes", "setting": "10 µM, pH 7.4", "quantity": "inhibition", "result": "9.5%"}
{"Structure (SMILES)": "COc1ccc(CNC(=O)c2ccc(CNCc3cnc4nc(N)nc(N)c4n3)cc2)cc1", "assay": "enzyme activity, inhibitor, luciferase", "setting": "10 µM", "quantity": "inhibition", "result": "-18.9%"}
{"Structure (SMILES)": "N=C(N)N1CC=C(c2coc(C(=O)Nc3ccc(C4=CCN(C(=N)N)CC4)c(F)c3)c2)CC1", "assay": "enzyme activity, inhibitor", "test system": "liver microsomes", "setting": "10 µM", "quantity": "inhibition", "result": "0%"}
{"Structure (SMILES)": "O=C(N[C@H](Cc1c[nH]c2ccccc12)C(=O)Nc1ccncc1)c1ccc(-c2cc(F)ccc2F)cc1F", "assay": "enzyme activity, inhibitor", "test system": "human, liver microsomes", "setting": "1 µM", "quantity": "inhibition", "result": "3%"}
{"Structure (SMILES)": "C=CC(=O)Nc1cc(Nc2nccc(Nc3cc(Cl)c(F)cc3C(C)(C)O)n2)c(OC)cc1N1CC[C@@H](N(C)C)C1", "assay": "enzyme activity, inhibitor", "test system": "human, liver microsomes", "setting": "10 µM", "quantity": "inhibition", "result": "< 20%"}
{"Structure (SMILES)": "Nc1nc(N)c2nc(CNc3ccc(C(=O)N4CCC(C(=O)O)CC4)cc3)cnc2n1", "assay": "enzyme activity, inhibitor, luciferase", "setting": "10 µM", "quantity": "inhibition", "result": "-33.3%"}
{"Structure (SMILES)": "CC(=O)N1CCN(c2ccc(OCC3COC(Cn4ccnc4)(c4ccc(Cl)cc4Cl)O3)cc2)CC1 (stereo not drawn)", "assay": "enzyme activity, inhibitor", "test system": "human, liver microsomes", "setting": "1 µM", "quantity": "inhibition", "result": "-6%"}
{"Structure (SMILES)": "N[C@@H](COCc1ccccc1)C(=O)Nc1nc2ccc(OC(F)(F)F)cc2s1", "assay": "metabolic stability", "test system": "human, liver microsomes", "setting": "1 µM, 0 h, pH 7.4", "quantity": "compound remaining", "result": "100%"}
{"Structure (SMILES)": "COc1ccc(Oc2ccc(CNCc3cnc4nc(N)nc(N)c4n3)cc2)cc1", "assay": "enzyme activity, inhibitor, luciferase", "setting": "10 µM", "quantity": "inhibition", "result": "-5.44%"}
{"Structure (SMILES)": "Cc1cccc(F)c1N1CCC(N2Cc3cn(CC(C)(F)F)nc3N(Cc3ccccc3C(F)(F)F)C2=O)CC1", "assay": "enzyme activity, inhibitor", "test system": "human, liver microsomes", "quantity": "IC50", "result": "> 10 µM"}
